Data on 31 compounds can be found in ChEMBL document CHEMBL3612019, “Revisiting 1,3,4-Oxadiazol-2-ones: Utilization in the Development of ABHD6 Inhibitors” (Bioorg Med Chem, 2015).

Activity calls are given as the source filed them. The rule behind the calls is not given here.

As a reminder, the inhibition is the share of the control response that was lost under treatment. As usually defined, the pIC50 is the negative decadic logarithm of the IC50, by convention in mol/L.

For test [1], the target named is T1, Monoacylglycerol lipase ABHD6 (Homo sapiens) (UniProt Q9BV23).
T1 sequence (whole entry): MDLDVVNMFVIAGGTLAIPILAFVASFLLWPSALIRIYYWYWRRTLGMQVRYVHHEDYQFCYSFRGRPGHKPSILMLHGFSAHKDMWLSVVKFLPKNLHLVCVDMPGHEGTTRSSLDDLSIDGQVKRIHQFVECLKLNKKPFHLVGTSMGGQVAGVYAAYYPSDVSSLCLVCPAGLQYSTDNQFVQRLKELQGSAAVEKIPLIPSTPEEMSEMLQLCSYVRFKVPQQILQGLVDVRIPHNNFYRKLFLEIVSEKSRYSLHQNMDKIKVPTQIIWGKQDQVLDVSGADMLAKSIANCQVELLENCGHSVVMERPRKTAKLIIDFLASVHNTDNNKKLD
Kind of test: Inhibition of human ABHD6 expressed in HEK293 cells assessed as remaining enzyme activity by measuring reduction in glycerol production from 1-AG hydrolysis at 1 uM pre-incubated for 30 mins before 1-AG substrate addition and measured 90 mins post substrate addition by fluorescence method. It counts as cell-based. The method, boiled down:
(§1)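 hABHD6-HEK293 lysates pretreated 30 min with DMSO or inhibitor, then given 1-AG (12.5 µM final). Glycerol release was followed kinetically by fluorescence (emission 590 nm). Blanks without lysate were subtracted. IC50 was taken at the 90 min time point by nonlinear fitting of dose–response curves.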

For test [2], the target named is T2, Monoacylglycerol lipase ABHD6 (Homo sapiens, UniProt Q9BV23).
T2 sequence (Q9BV23 whole entry): T1 sequence (whole entry)
Description: Inhibition of human ABHD6 expressed in HEK293 cells assessed as reduction in glycerol production from 1-AG hydrolysis pre-incubated for 30 mins before 1-AG substrate addition and measured 90 mins post substrate addition by fluorescence method. It is filed as cell-based. The gist of the method: as §1

Test [3] addresses T3, Lysophosphatidylserine lipase ABHD12 (Homo sapiens) (UniProt Q8N2K0).
T3 sequence (whole entry): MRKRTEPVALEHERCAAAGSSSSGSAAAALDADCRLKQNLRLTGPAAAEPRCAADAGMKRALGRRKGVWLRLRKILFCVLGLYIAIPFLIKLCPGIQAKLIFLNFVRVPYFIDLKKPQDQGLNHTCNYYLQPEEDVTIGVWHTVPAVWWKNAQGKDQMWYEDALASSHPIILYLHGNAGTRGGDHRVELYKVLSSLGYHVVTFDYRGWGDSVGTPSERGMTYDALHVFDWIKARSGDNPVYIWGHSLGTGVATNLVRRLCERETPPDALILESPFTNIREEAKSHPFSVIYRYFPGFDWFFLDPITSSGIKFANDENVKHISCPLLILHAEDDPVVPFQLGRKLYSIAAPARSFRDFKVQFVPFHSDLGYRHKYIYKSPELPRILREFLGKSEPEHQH
Kind of test: Inhibition of human ABHD12 expressed in HEK293 cells assessed as remaining enzyme activity at 1 uM pre-incubated for 10 mins before 2-AG substrate addition by HPLC method. It counts as cell-based.

Test [4] addresses T4, Fatty-acid amide hydrolase 1 (Homo sapiens) (UniProt O00519).
T4 sequence (whole entry): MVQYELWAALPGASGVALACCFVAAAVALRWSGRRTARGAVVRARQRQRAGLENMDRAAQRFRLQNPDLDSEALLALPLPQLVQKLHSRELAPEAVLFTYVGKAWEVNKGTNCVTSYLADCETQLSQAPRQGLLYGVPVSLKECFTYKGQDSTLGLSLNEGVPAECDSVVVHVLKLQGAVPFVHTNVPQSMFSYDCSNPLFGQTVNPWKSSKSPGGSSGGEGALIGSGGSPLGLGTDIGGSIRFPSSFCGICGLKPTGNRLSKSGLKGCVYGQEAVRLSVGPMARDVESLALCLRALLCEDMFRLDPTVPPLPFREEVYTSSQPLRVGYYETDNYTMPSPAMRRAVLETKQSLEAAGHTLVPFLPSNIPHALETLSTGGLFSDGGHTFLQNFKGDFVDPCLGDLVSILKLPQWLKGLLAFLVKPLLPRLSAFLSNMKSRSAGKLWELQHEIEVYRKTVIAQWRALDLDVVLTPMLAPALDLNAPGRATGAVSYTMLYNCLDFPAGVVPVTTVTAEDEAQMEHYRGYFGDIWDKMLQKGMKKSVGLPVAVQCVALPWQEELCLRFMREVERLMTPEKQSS
Description: Inhibition of human FAAH expressed in COS7 cell membranes at 10 uM pre-incubated for 10 mins before [3H]-AEA substrate addition by liquid scintillation counting. The following applies: COS-7.

Test [5] concerns the target T5, Monoglyceride lipase (Homo sapiens) (UniProt Q99685).
T5 sequence (whole entry): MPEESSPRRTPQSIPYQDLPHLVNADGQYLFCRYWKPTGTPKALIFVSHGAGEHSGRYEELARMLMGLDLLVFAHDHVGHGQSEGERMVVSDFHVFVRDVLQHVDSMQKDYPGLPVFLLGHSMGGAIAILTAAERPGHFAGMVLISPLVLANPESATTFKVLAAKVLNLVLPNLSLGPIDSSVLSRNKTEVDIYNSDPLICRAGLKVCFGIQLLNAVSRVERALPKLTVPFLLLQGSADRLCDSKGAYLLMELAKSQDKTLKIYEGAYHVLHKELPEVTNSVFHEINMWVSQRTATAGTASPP
Description: Inhibition of human MAGL expressed in HEK293 cells at 10 uM pre-incubated for 10 mins before 2-AG substrate addition by HPLC method. It is filed as cell-based. The method, boiled down: (§2)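 Lysates of hMAGL-overexpressing HEK293 cells in 50 mM Tris–HCl pH 7.4 with 1 mM EDTA. After a 10 min preincubation with inhibitor or DMSO, 2-AG was added (final 50 µM) and incubated 10 min at 37 °C. The reaction was stopped and samples centrifuged. Arachidonic acid formation and 2-AG depletion were measured by HPLC. Replicates as for the FAAH assay.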

Test [6] concerns the target T6, Fatty-acid amide hydrolase 1 (Homo sapiens, UniProt O00519).
T6 sequence (O00519 whole entry): T4 sequence (whole entry)
Description: Inhibition of human FAAH expressed in COS7 cell membranes pre-incubated for 10 mins before [3H]-AEA substrate addition by liquid scintillation counting. Also on record: species or system COS-7.

In the next test the target is T7, Monoglyceride lipase (Homo sapiens, UniProt Q99685).
T7 sequence (Q99685 whole entry): T5 sequence (whole entry)
Description: Inhibition of human MAGL expressed in HEK293 cells pre-incubated for 10 mins before 2-AG substrate addition by HPLC method. It is filed as cell-based. The following applies: for IC50: read-out: IC50. The gist of the method:
as §2

Consider `COc1nn(Cc2ccc(-c3ccccc3)cc2)c(=O)o1`, for which, in test [1], the inhibition result was “inactive”.

In the case of `COC(=O)c1cccc(Cn2nc(OC)oc2=O)c1`, the IC50 in test [2] is 0.45 µM. In addition, the inhibition entry in test [3] is “inactive”. Moreover, the inhibition in test [4] stood at 20%; in test [5] it was 7%.

With `COc1nn(Cc2ccc(C#N)cc2)c(=O)o1`, the inhibition entry in test [3], in test [4] and in test [1] was “inactive” in each case. Moreover, the inhibition in test [5] was 25%.

`COc1nn(Cc2ccccc2-c2ccccc2)c(=O)o1`: the inhibition entry in test [3] and in test [1] was “inactive” throughout. In addition, the inhibition stood at 23% in test [4] and 8% in test [5].

Consider `COc1nn(Cc2ccccc2NC(C)=O)c(=O)o1`, for which the inhibition entry in test [3] and in test [1] was “inactive” each time. Moreover, the inhibition in test [4] came to 11%; in test [5], 3%.

For the compound `COc1nn(Cc2ccccc2Oc2ccccc2)c(=O)o1`, the inhibition result in test [5] was “inactive”. Also, the Activity in test [1] was determined as 60%.

Regarding `COc1cccc(Cn2nc(OC)oc2=O)c1`, the inhibition entry in test [3] and in test [4] was “inactive” in each case. In test [5], this compound returned an inhibition of 6%. For the same compound, the Activity in test [1] was 70%.

For `COC(=O)c1ccc(Cn2nc(OC)oc2=O)cc1`, the inhibition result in test [3] and in test [1] was “inactive” throughout. Moreover, the inhibition in test [5] turned out to be 15%. Besides, the IC50 in test [6] (read-out: IC50) and in test [6] (read-out: pIC50 (converted)) was 6.76 µM each time.

For the compound `COc1nn(Cc2ccc(N)cc2)c(=O)o1`, the inhibition entry in test [3] and in test [1] was “inactive” in each case. The figures for the inhibition in test [4] and in test [5] were 34% and 23%, respectively.

In the case of `COc1nn(Cc2cccc(NC(=O)c3ccccc3)c2)c(=O)o1`, the inhibition result in test [3] and in test [4] was “inactive” each time. In test [5], this compound came in with an inhibition of 48%. Besides, the Activity in test [1] stood at 79%.

At Monoglyceride lipase (hek293), `COc1nn(Cc2ccc(Oc3ccccc3)cc2)c(=O)o1` came in with a pIC50 of 6.4. In addition, the Activity in test [1] worked out at 77%.

Turning to `COc1nn(Cc2ccccc2)c(=O)o1`, the inhibition result in test [4] and in test [5] was “inactive” in each case. In addition, the Activity in test [1] amounted to 61%.

`COc1nn(Cc2ccccc2[N+](=O)[O-])c(=O)o1`: the inhibition entry in test [3] was “inactive”. Besides, the inhibition in test [4] came out at 36%; in test [5], 43%. In addition, the Activity in test [1] worked out at 57%.

On to `COc1nn(Cc2ccc([N+](=O)[O-])cc2)c(=O)o1`, for which the inhibition entry in test [3] and in test [1] was “inactive” each time. The values for the inhibition in test [4] and in test [5] were 18% and 36%, respectively.

With `COc1nn(Cc2cccc(OCc3ccccc3)c2)c(=O)o1`, the inhibition result in test [3] was “inactive”. Besides, the IC50 on Monoglyceride lipase is 3.23 µM; in test [6] (read-out: IC50) it was 1.51 µM; in test [6] (read-out: pIC50 (converted)), 1.51 µM. Also, the Activity in test [1] was 53%.

On to `COc1nn(Cc2ccc3ccccc3c2)c(=O)o1`, for which the inhibition entry in test [3], in test [5] and in test [1] was “inactive” in each case. The IC50 in test [6] (read-out: IC50) and in test [6] (read-out: pIC50 (converted)) was 3.98 µM throughout.

`COc1nn(Cc2ccc(NC(C)=O)cc2)c(=O)o1`: the inhibition entry in test [3] and in test [1] was “inactive” throughout. In addition, the inhibition in test [4] amounted to 37%; in test [5], 16%.

On to `COc1nn(Cc2cccc(NC(C)=O)c2)c(=O)o1`, for which the inhibition result in test [3], in test [4] and in test [1] was “inactive” throughout. Also, the inhibition in test [5] was found to be 12%.

Turning to `COc1nn(Cc2ccc(OCc3ccccc3)cc2)c(=O)o1`, the inhibition result in test [3] and in test [1] was “inactive” each time. Besides, the IC50 at Monoglyceride lipase is 0.52 µM; in test [6] (read-out: IC50) it was 0.41 µM; in test [6] (read-out: pIC50 (converted)) it was 0.407 µM.

Consider `COc1nn(Cc2ccc(NC(=O)c3ccccc3)cc2)c(=O)o1`, for which the inhibition result in test [3] was “inactive”. Also, the IC50 was 0.56 µM on Monoglyceride lipase, 0.62 µM in test [6] (read-out: IC50) and 0.617 µM in test [6] (read-out: pIC50 (converted)). The Activity in test [1] came to 88%.

Regarding `COc1nn(Cc2cccc3ccccc23)c(=O)o1`, in test [3], the inhibition entry was “inactive”. For the same compound, the figures for the inhibition in test [4] and in test [5] were 35% and 11%, respectively. In test [1], the Activity amounted to 64%.

For `COc1nn(Cc2cccc(-c3ccccc3)c2)c(=O)o1`, the inhibition result in test [1] was “inactive”.

On to `COc1nn(Cc2ccccc2N)c(=O)o1`, for which the inhibition result in test [3] and in test [1] was “inactive” throughout. Besides, the inhibition in test [4] came to 8%; in test [5], 4%.

With `COc1nn(Cc2cccc(Cl)c2)c(=O)o1`, in test [3], the inhibition entry is “inactive”. The inhibition in test [4] was 37%; in test [5], 43%. In addition, in test [1], the Activity is 52%.

Regarding `COc1nn(Cc2ccc(CC(C)C)cc2)c(=O)o1`, the inhibition result in test [1] is “inactive”.

Regarding `COc1nn([C@@H](C)c2ccc(CC(C)C)cc2)c(=O)o1`, the inhibition entry in test [1] was “inactive”.

Regarding `COc1nn(Cc2cccc(Oc3ccccc3)c2)c(=O)o1`, the Activity in test [1] was found to be 70%.

Take `CCOc1nn(Cc2cccc(N)c2)c(=O)o1`: the inhibition result in test [3] and in test [1] was “inactive” each time. Further, the inhibition in test [4] was determined as 10%; in test [5] it was 15%.

`COc1nn(Cc2cccc([N+](=O)[O-])c2)c(=O)o1`: the inhibition entry in test [3] is “inactive”. In addition, the results for the inhibition in test [4] and in test [5] were 7% and 32%, respectively. Also, the Activity in test [1] worked out at 65%.

On to `COc1nn(Cc2ccccc2NC(=O)c2ccccc2)c(=O)o1`, for which the inhibition result in test [3], in test [4], in test [5] and in test [1] was “inactive” in each case.

In the case of `COc1nn(Cc2cccc(C#N)c2)c(=O)o1`, the inhibition result in test [3] and in test [4] was “inactive” in each case. The compound also returned an inhibition in test [5] of 23%. In addition, in test [1], the Activity is 63%.
